# Reference: ChEMBL document CHEMBL3994594, “Angiogenesis Inhibitors and Anti-Inflammatory Agents from Phoma sp. NTOU4195” (J Nat Prod, 2016)
# The source made the active and inactive calls. No cut-off for these calls is given here.
# How the values were obtained:
# [1] = Antiangiogenic activity in CD34-positive human EPC assessed as inhibition of tube formation on matrigel after 24 hrs by inverted phase-contrast microscopy; assay type: functional, cell-based
# Summary of the method: (§1)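 Human CD34+ EPCs (from PBMCs, MACS bead separation) maintained on 1% gelatin in MV2 medium with 20% FBS. Matrigel polymerized 30 min at 37 °C; 6 × 10^4 cells/well seeded in MV2 with 2% FBS plus compound, 24 h at 37 °C. Tube length measured in three random fields per well, expressed against DMSO control; IC50 derived from this.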
# RAW264.7 [2] = assay: Antiinflammatory activity in mouse RAW264.7 cells assessed as inhibition of LPS-stimulated nitric oxide production compound treated prior to LPS challenge by Griess assay; assay type: functional, cell-based
# Summary of the method: (§2)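 RAW264.7 grown to confluence (24 h, DMEM 10% FBS), then serum-free DMEM 4 h for quiescence. Compounds added before LPS (200 ng/mL). Nitrite in medium read spectrophotometrically by Griess reaction. Percent inhibition calculated versus vehicle plus LPS; Emax is inhibition at 100 μM, IC50 the concentration giving 50% of Emax; n = 4−6.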
# [3] = Cytotoxicity against mouse RAW264.7 cells assessed as cell viability by AlamarBlue assay; assay type: cell-based; design: concentration or dose not given beside the values; conditions: read-out: Activity
# Summary of the method: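 RAW264.7 macrophages exposed to compounds at up to 100 μM under the NO-assay conditions; viability read by AlamarBlue.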
# [4] = Cytotoxicity against CD34-positive human EPC at 20 uM after 24 hrs by LDH release assay; assay type: cell-based
# Summary of the method: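 EPCs seeded at 5 × 10^3 cells/well, treated 24 h in MV2 medium with 2% FBS containing compound at 20 μM. LDH release taken as medium LDH activity relative to cell-lysate LDH activity. Mean ± SEM of three independent experiments.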
# RAW264.7 [5] = assay: Antiinflammatory activity in mouse RAW264.7 cells assessed as inhibition of LPS-stimulated nitric oxide production at 100 uM compound treated prior to LPS challenge by Griess assay; assay type: functional; summary of the method: as §2
# EPC = assay: Antiangiogenic activity in CD34-positive human EPC assessed as inhibition of tube formation on matrigel at 10 uM after 24 hrs by inverted phase-contrast microscopy; assay type: functional, cell-based; summary of the method: as §1
Structure (SMILES),IC50 [1] [µM],IC50 (RAW264.7 [2]) [µM],viability [3] [%],Activity [4],Emax at 100 µM (RAW264.7 [5]) [%],inhibition (EPC)
C=C1CC[C@H](OC(=O)/C=C/[C@@H](O)[C@H](C)O)[C@H](OC)[C@H]1[C@@]1(C)O[C@H]1CC=C(C)C,19.2,35.4,93,Non-Toxic,80.8,Active
CC/C=C\[C@H](O)[C@H](O)C1=C(C)C(=O)[C@]2(O1)C(=O)N[C@@](OC)(C(=O)c1ccccc1)[C@@H]2O [PSEUROTIN A],> 20,> 100,103,,38.8,
N=C(N)NN [PIMAGEDINE],,24.7,99.2,,83.7,
CO[C@H]1[C@@H](OC(=O)/C=C/[C@H]2O[C@H]2C)CC[C@@](O)(CCl)[C@@H]1[C@]1(C)O[C@H]1CC=C(C)C,> 20,13.5,101,Non-Toxic,100,
CC/C=C\[C@H](O)[C@H](O)C1=C(C)C(=O)[C@]2(O1)C(=O)N[C@@](OC)(C(=O)c1ccccc1)[C@H]2O,> 20,62.5,99.3,,67.2,
CC/C=C\[C@H](O)[C@H](O)C1=C(C)C(=O)[C@]2(O1)C(=O)N[C@](OC)(C(=O)c1ccccc1)[C@H]2O,> 20,40.6,100,,78.2,
N=C(NCCC[C@H](N)C(=O)O)N[N+](=O)[O-] [NITROARGININE],,144,102,,42.1,

# Continued, in another order:
IC50 [1] [µM],IC50 (RAW264.7 [2]) [µM],Structure (SMILES),viability [3] [%],Activity [4],Emax at 100 µM (RAW264.7 [5]) [%],inhibition (EPC)
3.6,,CNC(=O)c1cc(Oc2ccc(NC(=O)Nc3ccc(Cl)c(C(F)(F)F)c3)cc2)ccn1 [SORAFENIB],,,,
16.2,22.8,CO[C@H]1[C@@H](OC(=O)/C=C/[C@H]2O[C@@H]2C)CC[C@@]2(O)CO[C@@](C)(C(O)CC=C(C)C)[C@H]12 (stereo partly drawn),92.2,Non-Toxic,93.4,Active
16.7,57,CC/C(O)=C/C=C(\O)C1=C(C)C(=O)[C@@]2(O1)C(=O)N[C@](OC)(C(=O)c1ccccc1)[C@H]2O,97.6,Non-Toxic,63.1,Active
8.1,19.3,CO[C@H]1[C@@H](OC(=O)/C=C/[C@@H](O)[C@H](C)O)CC[C@@](O)(CCl)[C@@H]1[C@]1(C)O[C@H]1CC=C(C)C,99.2,Non-Toxic,87.9,Active
18.4,20.6,CO[C@H]1[C@@H](OC(=O)/C=C/[C@@H](O)[C@H](C)O)CC[C@@]2(CO2)[C@@H]1[C@@]1(C)O[C@H]1CC=C(C)C,97.6,,100,
17.8,8.8,CO[C@H]1[C@@H](OC(=O)/C=C/[C@H]2O[C@H]2C)CC[C@@]2(CO2)[C@@H]1[C@]1(C)O[C@H]1CC=C(C)C,98.7,Non-Toxic,100,Active
